Measured values from article PMC7883397 (Cancer treatment and research communications, 2020).
pIC50: −log10 of the molar value.

Experiments:
G361 melanoma cells = assay: G361 melanoma cell proliferation; type: cell-based; settings: Homo sapiens, G-361, read-out: IC50, inhibition of G361 cell proliferation
UACC-62-R cells = assay: PLX4720-resistant UACC-62-R melanoma cell proliferation; type: cell-based, human
Summary of the method: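 The PLX4720-resistant UACC-62-R line was derived by sustained culture in low-dose PLX4720. It was maintained in 20 μM PLX4720, with medium replenished twice weekly. Proliferation was tracked as IncuCyte confluence and IC50 was derived for resistant and wild-type cells.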

Row | pIC50 (G361 melanoma cells) | pIC50 (UACC-62-R cells; Homo sapiens, read-out: IC50, inhibition of UACC-62-R cell proliferation) | Compound | resistance of UACC-62-R relative to UACC-62-WT cells (UACC-62-R cells; proliferation in presence of PLX4720)
1 | 4.42 | – | C=CCc1ccc(O)c(-c2cc(CC=C)ccc2O)c1 [MGN, magnolol] | –
2 | – | 4.58 | CCCS(=O)(=O)Nc1ccc(F)c(C(=O)c2c[nH]c3ncc(Cl)cc23)c1F [PLX4720] | approximately six times more resistant
